Kir21 inh: blocks the mouse Kir2.1 inward-rectifier potassium channel | P35561 | HEK293-Kir2.1, FluxOR thallium flux fluorescence; stronger effect = lower value | B-score at 10 µM | hit rate 0.85% among 310,000 | AID 1672;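 active = fluorescence ratio B-score at or below minus 3 SD of library scores, with starting-brightness B-score within 2 SD, cut at about -4.2 in these data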;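 note: channel flux triggered by added potassium and thallium sulfate stimulus; B-score of peak minus minimum fluorescence over baseline after thallium stimulus; more negative B-score means stronger Kir2.1 block with less thallium influx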
KCNK3 inh: human KCNK3 channel inhibition, primary screen; CHO-KCNK3 thallium flux, FluxOR fluorescence; stronger effect = lower value; B-score at 10 µM; hit rate 0.84% among 340,000;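 active = B-score under library mean minus 4 SD, starting fluorescence ratio at most library mean plus 5 SD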;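 note: more negative B-score means stronger inhibition of thallium flux through KCNK3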
KCNQ1 pot: potentiates or activates the human KCNQ1 potassium channel; AID 2648; B-score at 10 µM; CHO-K1 KCNQ1, thallium flux FluxOR fluorescence; stronger effect = higher value; hit rate 0.35% among 310,000; P51787;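 active = fluorescence ratio B-score, a plate-corrected score, at least three library SD, with initial intensity B-score within 5 SD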
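Assay system: CHO-K1 cells stably expressing KCNQ1. Medium: assay buffer for compound exposure, DMSO matched across wells. Timing: 37 °C overnight plating, 90-min dark dye load, 20-min compound pretreatment. Signal: kinetic FluxOR fluorescence, 10 s baseline plus 110 s post-stimulus.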
KCNK9 block: blocks the human KCNK9 two-pore domain potassium channel. Q9NPC2. HEK293 KCNK9, FluxOR thallium flux fluorescence; stronger effect = lower value. B-score at 10 µM. hit rate 1.2% among 310,000;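 active = ratio B-score over 3 SD below the library mean, with starting fluorescence within 5 SD of its mean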;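 note: negative B-score means less thallium flux so channel inhibition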
KCNQ1 inh: human KCNQ1 channel inhibition; P51787; CHO-K1 KCNQ1, FluxOR thallium flux fluorescence; stronger effect = higher value; B-score at 10 µM; hit rate 1.3% among 310,000; AID 2642;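 active = compounds whose thallium flux B-score, printed positive for inhibition, exceeds three library SD while starting fluorescence stays within three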;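 note: channel opened by potassium depolarization with thallium stimulus after 20 min compound exposure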
hERG rescue: shields human hERG channel from block by proarrhythmic agents. Q12809. CHO-hERG, FluxOR thallium flux, dofetilide IC70 present. activation (rescue from dofetilide block), less the hit threshold, % at 10 µM. hit rate 0.51% among 310,000;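 active = activation above the mean of controls blocked by dofetilide plus 5 SD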;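 note: thallium influx through hERG after potassium depolarization seen as dye fluorescence rise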
Target sequence (Q12809 whole entry, looked up): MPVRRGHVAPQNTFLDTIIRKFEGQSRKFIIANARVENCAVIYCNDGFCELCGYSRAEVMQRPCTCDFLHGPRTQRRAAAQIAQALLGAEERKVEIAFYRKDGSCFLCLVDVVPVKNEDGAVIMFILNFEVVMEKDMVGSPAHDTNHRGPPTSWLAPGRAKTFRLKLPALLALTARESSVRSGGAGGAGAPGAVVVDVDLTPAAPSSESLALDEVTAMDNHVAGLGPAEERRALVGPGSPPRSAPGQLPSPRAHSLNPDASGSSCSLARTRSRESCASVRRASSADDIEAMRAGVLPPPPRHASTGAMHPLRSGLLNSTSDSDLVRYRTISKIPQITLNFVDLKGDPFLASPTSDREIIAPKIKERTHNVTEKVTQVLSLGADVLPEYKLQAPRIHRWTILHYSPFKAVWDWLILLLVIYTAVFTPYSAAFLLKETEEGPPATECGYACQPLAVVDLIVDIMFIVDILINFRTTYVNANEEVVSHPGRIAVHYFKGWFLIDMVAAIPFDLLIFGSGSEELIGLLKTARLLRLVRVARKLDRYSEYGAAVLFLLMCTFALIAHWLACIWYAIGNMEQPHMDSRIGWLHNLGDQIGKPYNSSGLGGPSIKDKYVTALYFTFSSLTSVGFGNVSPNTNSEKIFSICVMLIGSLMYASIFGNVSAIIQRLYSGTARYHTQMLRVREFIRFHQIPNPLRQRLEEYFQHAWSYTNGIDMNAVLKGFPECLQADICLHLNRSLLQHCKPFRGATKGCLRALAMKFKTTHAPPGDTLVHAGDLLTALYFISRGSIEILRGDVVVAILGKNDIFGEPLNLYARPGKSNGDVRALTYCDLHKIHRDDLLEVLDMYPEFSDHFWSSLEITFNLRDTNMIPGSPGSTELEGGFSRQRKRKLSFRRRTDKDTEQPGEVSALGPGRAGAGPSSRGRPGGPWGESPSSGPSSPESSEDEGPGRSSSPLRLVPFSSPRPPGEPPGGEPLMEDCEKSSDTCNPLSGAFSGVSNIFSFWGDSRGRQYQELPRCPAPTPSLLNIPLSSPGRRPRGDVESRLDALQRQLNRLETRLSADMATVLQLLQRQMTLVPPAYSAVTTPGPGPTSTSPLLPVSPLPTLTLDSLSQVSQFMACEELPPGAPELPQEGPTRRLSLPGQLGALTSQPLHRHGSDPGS
Of the large screens only hits and unclear results are named; the others gave an inactive call. Most compounds without a hit are left out; they make up all but 3.7% or so of the library.

C=CCN(CC=C)C(=S)NC(=O)/C=C/c1ccc(OC)cc1	hERG rescue 12
COCc1ccc(CN2CCC(C(=O)Nc3cccc(-c4cccc(Cl)c4)c3)CC2)o1	KCNQ1 inh 8
COc1ccccc1CNCC(O)Cn1c2ccccc2c2ccccc21 (configuration not stated)	Kir21 inh -13
COc1ccc(N=C2SCC(c3ccc([N+](=O)[O-])cc3)=NN2CCO)cc1	none
O=c1c(-c2ccccc2)c[nH]n1-c1cccc([N+](=O)[O-])c1	KCNQ1 inh 7
COCCn1c(-c2ccc(OC)cc2)cnc1N	none
Cc1ccc(C)c(C(=O)CC2(O)C(=O)N(C)c3ccccc32)c1 (configuration not stated)	none
O=C(CCC(=O)c1ccc(Cl)cc1)OCC(=O)c1ccccc1	hERG rescue 8.9
Cc1cc(C)c2cc(C#N)c(N3CCCN(C(=S)NCCCN(C)C)CC3)nc2c1	Kir21 inh -6.6
CCc1nnc(NC(=O)CSc2nnc(C3CC3)n2C)s1	none
COC(=O)C(CC(C)C)NC(=O)c1ccc([N+](=O)[O-])c(C)c1 (configuration not stated)	hERG rescue 4.6
CC(C)c1ccccc1OCCCN1CCCC1	none
CCOC(=O)CSC1=C(C#N)C(c2ccc(C)o2)CC(=O)N1 (configuration not stated)	Kir21 inh -4.42
CC(C)CC(C(=O)NC1CCCCC1)N(Cc1cccs1)C(=O)c1snc(C(N)=O)c1N (configuration not stated)	KCNQ1 inh 8
O=C(O/N=C\c1ccc(N2CCCCC2)c([N+](=O)[O-])c1)c1ccc(Cl)cc1Cl	none
O=C(CC(=O)c1ccccc1)CC(O)(C=Cc1ccccc1)c1ccccc1 (configuration not stated)	KCNK3 inh -9.1 (no result: Kir21 inh, KCNQ1 pot, KCNK9 block, KCNQ1 inh, hERG rescue)
CC(Sc1nnnn1C)C(=O)NC1CCCc2ccccc21 (configuration not stated)	none
CCOc1ccc2ccccc2c1CNCCc1ccc(S(N)(=O)=O)cc1	Kir21 inh -4.4
CC(C)C[C@H]1CN=C(Nc2ccccc2)N1CCCC1CCCC1	Kir21 inh -4.6
CC1CCN(C(=O)CSc2ccc(-c3ccc(F)cc3)nn2)CC1	none
COc1ccc(NC(=O)c2sc(SC)nc2N)cc1	hERG rescue 5.1
CCCCn1c(=O)c(C(=O)N/N=C/c2ccc(F)cc2)c(O)c2ccccc21	none (no result: KCNK3 inh)
O=C(NC(=S)N1CCN(C/C=C/c2ccccc2)CC1)c1ccc(F)cc1	KCNQ1 pot 8
O=C(CSS(=O)(=O)O)N1CCN(C(=O)c2ccoc2)CC1	none
CCOC(=O)C(C)/C(C)=N/NC(N)=S (configuration not stated)	none
COc1ccc(N2C(=O)C3CCCN3C2=O)cc1 (configuration not stated)	hERG rescue 4.9
C[C@H](NC(=O)c1ccco1)C(=O)NCc1cccs1	none (no result: Kir21 inh, KCNQ1 pot, KCNK9 block, KCNQ1 inh, hERG rescue)
Cc1cccc(NCc2nc(SCC(=O)Nc3ccccc3Br)n[nH]2)c1	Kir21 inh -5
Cc1ccc(NC(=O)CS(=O)CC(=O)Nc2cnc3ccccc3c2)cc1Cl (configuration not stated)	none
Cc1cccc(N2C(=O)N3[C@H](c4ccc(Br)cc4)[C@@H]4C(=O)N(C(C)(C)C)C(=O)[C@@H]4[C@]3(C)C2=O)c1	none
CCN(CC(=O)Nc1cc(Cl)ccc1C)c1ncnc2sc(C)c(C)c12	KCNK9 block -6.6
CCOc1cc(C)c(C(C)C)cc1S(=O)(=O)N1CC(C)OC(C)C1 (configuration not stated)	none
C/C=C(/C)C(=O)O[C@@H]1c2c(ccc3ccc(=O)oc23)OC(C)(C)[C@@H]1OC(=O)/C(C)=C\C	KCNK9 block -7.38
CC1CCCN(S(=O)(=O)c2cc(C(=O)NCCc3ccc(S(N)(=O)=O)cc3)ccc2Cl)C1 (configuration not stated)	none (no result: Kir21 inh, KCNQ1 pot, KCNK9 block, KCNQ1 inh, hERG rescue)
CCN(CC)CC(=O)Nc1sc(C)c(C)c1C(=O)c1ccc(C)cc1	KCNQ1 inh 6
CN1CCN(C(=S)NC(=O)c2cccc([N+](=O)[O-])c2)CC1	none
CCCOC(=O)c1cc(NC(=O)/C=C/c2ccccc2)ccc1O	KCNK9 block -9.4 (no result: KCNK3 inh)
Cn1c(=O)c2c(nc(N/N=C/c3ccc(OC(=O)c4ccco4)cc3)n2Cc2ccccc2Cl)n(C)c1=O	KCNQ1 inh 7
c1ccc(CNc2ncnc3sc4c(c23)CCCC4)nc1	none
COc1cccc(CNc2cc(CSc3ccc(Cl)cc3)nc(C)n2)c1	Kir21 inh -7.7
COc1ccc(-c2nn(-c3ccccc3)cc2C(=O)NC(=S)NNC(=O)c2ccncc2)cc1	hERG rescue 17
CN(C(=S)NC(=O)c1ccc(F)cc1)C1CCCCC1	KCNQ1 pot 8
N#Cc1nc(Cc2ccccc2)oc1N1CCC(C(N)=O)CC1	none
COc1cc2c(cc1OC)C(c1cc3cccc(C)c3[nH]c1=O)N(C(=O)c1ccco1)CC2 (configuration not stated)	none
O=C(C1COc2ccccc2O1)N1CCc2ccccc21 (configuration not stated)	none
Cc1ccc(S(=O)(=O)N2CCN(C(=O)c3ccc(Br)o3)CC2)c(C)c1	KCNQ1 pot 11
CC(Sc1nc2ccccc2s1)C(=O)N(C)Cc1ccccc1 (configuration not stated)	Kir21 inh -4.2
COc1cccc(CN(C)CC(=O)Nc2cccc(S(N)(=O)=O)c2)c1OC	none
Cc1ccc(S(=O)(=O)N2[C@@H](c3ccc(Br)cc3)C(C(=O)O)=CC[C@H]2c2cccs2)cc1	none (no result: Kir21 inh, KCNQ1 pot, KCNK9 block, KCNQ1 inh, hERG rescue)
CCOC(=O)C1=C(C)NC(C)=C(C(=O)OCC)C1c1ccc(C)o1	none
CN(C)c1cc(N/N=C/c2ccc(Cl)cc2)nc(N(C)C)n1	KCNQ1 inh 7
CC(CCc1ccccc1)NS(=O)(=O)c1ccc(Cl)c(C(=O)O)c1 (configuration not stated)	none
CCCCc1nc2cc(C(=O)N3CCC(OC)CC3)ccc2o1	none
COCCOC(=O)C1=C(N)OC2=C(C(=O)CC(C)(C)C2)C1c1cccnc1 (configuration not stated)	hERG rescue 5.2
Clc1ccc(CSc2nnc(CNc3cccc(Cl)c3)o2)cc1	KCNQ1 inh 6
C=CCNC(=O)COC(=O)c1ccc(Cl)c(S(=O)(=O)N(Cc2ccccc2)c2ccccc2)c1	KCNQ1 inh 6
CSc1nnc(N2C(=O)C(O)=C(C(=O)c3ccco3)C2c2ccc(F)cc2)s1 (configuration not stated)	KCNQ1 inh 10
CC1CCc2sc(C(=O)N=Nc3c(O)[nH]c4ccccc34)cc2C1 (configuration not stated)	none (no result: KCNK3 inh)
CC(=O)Nc1cccc(NC(=O)c2cccc(S(=O)(=O)N3CCN(Cc4ccccc4)CC3)c2)c1	none
CCOc1cc(/C=C2\C(=O)N(c3cccc(C(F)(F)F)c3)C(=O)c3ccccc32)ccc1O	none
Clc1ccc(OCCn2ccnc2)c2ccccc12	KCNQ1 inh 6
